Series [1] has as its system Mus musculus. In words: Suppression of drug-induced morphine-seeking behavior in C57BL/6J mouse assessed as reduction in stress-induced reinstatement of morphine-CPP at 60 nmol, icv administered 15 mins prior to testing by forced swim test.
For series [2], the target named is T1, Prolactin-releasing peptide receptor (Homo sapiens) (UniProt P49683).
T1 sequence (whole entry): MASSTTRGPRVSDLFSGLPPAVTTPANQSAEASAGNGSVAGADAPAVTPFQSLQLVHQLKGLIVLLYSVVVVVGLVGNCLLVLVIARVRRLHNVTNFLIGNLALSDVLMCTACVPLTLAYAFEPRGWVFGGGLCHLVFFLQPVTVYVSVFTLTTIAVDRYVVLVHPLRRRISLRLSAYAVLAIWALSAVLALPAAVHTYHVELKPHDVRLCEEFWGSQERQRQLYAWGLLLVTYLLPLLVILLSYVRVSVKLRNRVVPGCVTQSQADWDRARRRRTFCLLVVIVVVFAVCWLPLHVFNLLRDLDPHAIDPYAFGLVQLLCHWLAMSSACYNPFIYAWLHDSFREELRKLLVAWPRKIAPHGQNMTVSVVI
In words: Antagonist activity at human Gq-coupled PRLHR expressed in CHOK1 cells assessed as inhibition in prolactin releasing peptide (1 to 31)-induced beta-arrestin 2 recruitment at 20 uM incubated for 30 mins followed by prolactin releasing peptide (1 to 31) addition and measured after 90 or 180 mins by pathhunter beta-arrestin assay relative to control. The format is cell-based. The gist of the method: (§1)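 PathHunter beta-arrestin recruitment, antagonist mode, run at DiscoverX. Cells seeded and held at 37 °C, then preincubated with test sample for 30 min at 37 °C or room temperature (1% vehicle). Agonist then added at EC80 for 90 or 180 min. IC50 comes from concentration–response runs in the same format.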
In general terms: Activated receptors often draw arrestin, which recruitment assays turn into a signal.

The target in series [3] is D(2) dopamine receptor (Homo sapiens) (UniProt P14416). Description: Antagonist activity at human Gi/o-coupled DRD2L expressed in CHOK1 cells assessed as inhibition in dopamine-induced beta-arrestin 2 recruitment at 20 uM incubated for 30 mins followed by dopamine addition and measured after 90 or 180 mins by pathhunter beta-arrestin assay relative to control. Format: cell-based. The gist of the method: as §1
Chain of D(2) dopamine receptor (Homo sapiens) (P14416 whole entry): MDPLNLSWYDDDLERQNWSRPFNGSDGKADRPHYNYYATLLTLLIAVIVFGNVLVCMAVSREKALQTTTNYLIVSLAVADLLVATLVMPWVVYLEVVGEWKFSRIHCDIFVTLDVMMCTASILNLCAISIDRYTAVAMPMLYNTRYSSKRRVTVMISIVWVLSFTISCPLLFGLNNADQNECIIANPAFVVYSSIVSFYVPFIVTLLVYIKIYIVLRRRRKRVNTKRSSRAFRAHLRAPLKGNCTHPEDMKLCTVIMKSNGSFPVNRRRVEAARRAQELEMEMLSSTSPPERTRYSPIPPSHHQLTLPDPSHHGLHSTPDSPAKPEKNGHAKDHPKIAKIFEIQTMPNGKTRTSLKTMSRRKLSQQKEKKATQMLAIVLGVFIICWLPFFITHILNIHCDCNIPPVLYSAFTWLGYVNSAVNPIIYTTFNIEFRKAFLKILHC

Series [4] deals with T2, Neuropeptide S receptor (Homo sapiens) (UniProt Q6W5P4).
T2 sequence (whole entry): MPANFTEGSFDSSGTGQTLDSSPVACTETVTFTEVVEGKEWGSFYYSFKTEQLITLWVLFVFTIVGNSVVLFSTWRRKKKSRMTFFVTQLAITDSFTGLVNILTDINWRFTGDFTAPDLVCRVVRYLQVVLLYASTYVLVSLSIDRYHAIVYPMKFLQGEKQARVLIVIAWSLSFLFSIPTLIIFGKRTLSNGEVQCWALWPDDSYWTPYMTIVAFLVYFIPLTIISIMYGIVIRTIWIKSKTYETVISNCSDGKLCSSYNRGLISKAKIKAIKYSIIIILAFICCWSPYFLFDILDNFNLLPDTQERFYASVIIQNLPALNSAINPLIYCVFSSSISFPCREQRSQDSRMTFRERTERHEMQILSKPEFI
In words: Antagonist activity at human Gq-coupled NPSR1b expressed in human U2OS cells assessed as inhibition in neuropeptide S-induced beta-arrestin 2 recruitment at 20 uM incubated for 30 mins followed by neuropeptide S addition and measured after 90 or 180 mins by pathhunter beta-arrestin assay relative to control. The format is cell-based. The gist of the method: as §1

The nature of series [5]: Stability of compound in pH 2.0 HCl aqueous solution assessed as parent compound remaining at 0.025 mmol measured after 24 hrs. Conditions: read-out: Stability. Format: physicochemical. The gist of the method:
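Acid stability: compound held 24 h at 37 °C in acidic aqueous media at pH 2.0 or pH 4.88. Percent recovery of parent compound was measured.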

In series [6] the test system is Mus musculus. In words: Suppression of drug-induced cocaine-seeking behavior in C57BL/6J mouse assessed as reduction in morphine-conditioned place preference at 60 nmol, icv administered 20 mins prior to behavioral morphine addition measured twice weekly for 7 weeks. The format is functional, organism-based. The settings on record: in the assay text read “morphine-seeking” for “cocaine-seeking”. The gist of the method:
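Male C57BL/6J mice, 7–11 weeks, 20–33 g. Three-compartment counterbalanced place conditioning. Test agent given i.c.v. in 10% Solutol HS 15/90% saline, 20 min before morphine (10 mg/kg i.p., in 0.9% saline). Mice then confined 40 min in the paired outer chamber. Saline i.p. conditioning in the opposite chamber followed 4 h later. Preference was scored in a 30 min automated test. n = 16–30/group; two-way ANOVA with Tukey post hoc.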

In series [7] the target is T3, Muscarinic acetylcholine receptor M4 (Homo sapiens, UniProt P08173).
T3 sequence (P08173 whole entry): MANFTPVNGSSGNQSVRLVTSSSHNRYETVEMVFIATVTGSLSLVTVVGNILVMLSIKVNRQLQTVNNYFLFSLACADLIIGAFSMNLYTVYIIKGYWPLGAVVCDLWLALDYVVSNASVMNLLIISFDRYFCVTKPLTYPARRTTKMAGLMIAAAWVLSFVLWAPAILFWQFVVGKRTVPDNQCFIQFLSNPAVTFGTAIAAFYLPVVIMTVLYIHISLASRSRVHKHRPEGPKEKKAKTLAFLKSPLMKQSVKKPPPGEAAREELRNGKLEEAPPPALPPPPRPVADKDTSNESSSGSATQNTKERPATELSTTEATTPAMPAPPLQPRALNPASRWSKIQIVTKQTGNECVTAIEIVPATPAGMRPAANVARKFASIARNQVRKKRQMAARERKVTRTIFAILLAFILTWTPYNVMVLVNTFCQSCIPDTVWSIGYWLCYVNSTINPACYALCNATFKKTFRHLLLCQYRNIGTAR
In words: Antagonist activity at human Gs/Gi/o-coupled CHRM4 expressed in CHOK1 cells assessed as inhibition in acetylcholine-induced beta-arrestin 2 recruitment incubated for 30 mins followed by acetylcholine addition and measured after 90 or 180 mins by pathhunter beta-arrestin assay. Format: cell-based. The gist of the method:
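PathHunter beta-arrestin recruitment, antagonist mode, run at DiscoverX. Cells seeded and held at 37 °C, then preincubated with test sample for 30 min at 37 °C or room temperature (1% vehicle). Agonist then added at EC80 for 90 or 180 min. […] IC50 comes from concentration–response runs in the same format.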

Series [8] addresses T4, Glucose-dependent insulinotropic receptor (Homo sapiens) (UniProt Q8TDV5).
T4 sequence (whole entry): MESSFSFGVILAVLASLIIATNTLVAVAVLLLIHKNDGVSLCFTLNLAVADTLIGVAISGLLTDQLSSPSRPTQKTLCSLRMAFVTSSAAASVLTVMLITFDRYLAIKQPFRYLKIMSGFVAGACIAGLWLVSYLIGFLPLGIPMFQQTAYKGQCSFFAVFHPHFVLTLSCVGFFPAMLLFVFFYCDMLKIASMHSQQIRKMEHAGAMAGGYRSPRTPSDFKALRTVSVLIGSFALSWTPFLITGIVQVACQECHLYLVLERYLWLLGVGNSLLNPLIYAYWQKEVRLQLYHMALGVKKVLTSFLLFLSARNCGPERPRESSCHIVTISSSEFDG
Description: Antagonist activity at human GPR119 assessed as inhibition in oleoylethanolamide-induced beta-arrestin 2 recruitment at 20 uM incubated for 30 mins followed by oleoylethanolamide addition and measured after 90 or 180 mins by pathhunter beta-arrestin assay relative to control. The gist of the method:
as §1

The values that follow come from ChEMBL document CHEMBL4342456, “Preventing Morphine-Seeking Behavior through the Re-Engineering of Vincamine's Biological Activity” (J Med Chem, 2020).

Activity calls are given as the source filed them. The rule behind the calls is not given here.

Take `CC[C@@]12CCCN3CCc4c([nH]c5ccccc45)[C@]31N(Cc1cn(Cc3ccccc3)nn1)C(=O)C2`: the result in series [1] and in series [6] was Active. In addition, the inhibition (as a rule, the share of the control response that was lost under treatment) in series [2] worked out at 59%; in series [3] it was 15%; in series [4] it was 30%; in series [8], 30%. Further, in series [5], the remaining at 24 h, 0.025 mmol is 92.1%. Besides, the IC50 (in general, the concentration at which inhibition is half-maximal) in series [7] was determined as 12.5 µM.
